Laboratory results published in ChEMBL document CHEMBL2163241, “Human neutrophil elastase phosphonic inhibitors with improved potency of action” (J Med Chem, 2012).

Columns and labels:
[1] = Selectivity ratio of Kinact/Ki ratio for porcine pancreatic elastase to Kinact/Ki ratio for human leukocyte elastase
[2] = Chemical stability in pH 7.4 PBS buffer assessed as compound remaining at […] measured after 6 days at 37 degC by HPLC; assay type: physicochemical; details: read-out: Stability
[3] = molecular target: Pancreatic elastase (Sus scrofa) (UniProt P08419+P00772); experiment: Inhibition of porcine pancreatic elastase at 25 uM assessed as Kinact/Ki ratio incubated for 15 mins by spectrofluorometry; assay type: protein assay
[4] = Drug degradation in pH 7.4 PBS buffer assessed as compound hydrolysis at […] measured after 48 hrs at 37 degC by HPLC; assay type: physicochemical; details: read-out: Drug degradation
[5] = organism: Homo sapiens; experiment: Selectivity ratio of Kinact/Ki ratio for chymotrypsin to Kinact/Ki ratio for human leukocyte elastase
[6] = Half life in pH 7.4 PBS buffer at […] incubated at 37 degC by HPLC; assay type: physicochemical
[7] = Half life in 80% human plasma at […] incubated at 37 degC by HPLC; assay type: ADME, cell-free
Procedure, shortened: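 DMSO stock (50 mM) added to freshly isolated pooled healthy-donor human plasma diluted to 80% with PBS pH 7.4, final 3 mg/mL or 0.1 mg/mL; incubated 37 °C; compound remaining monitored by HPLC over time to give half-life.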

[8] = Solubility in 80% human plasma at […] incubated at 37 degC by HPLC; assay type: ADME, cell-free
[9] = Solubility in pH 7.4 PBS buffer at […] incubated at 37 degC by HPLC; assay type: physicochemical
[10] = Inhibition of trypsin at 25 uM assessed as Kinact/Ki ratio incubated for 15 mins by spectrofluorometry
[11] = molecular target: T1, Neutrophil elastase (Homo sapiens) (UniProt P08246); experiment: Inhibition of human leukocyte elastase at 25 uM assessed as Kinact/Ki ratio incubated for 15 mins by spectrofluorometry
T1 sequence (whole entry): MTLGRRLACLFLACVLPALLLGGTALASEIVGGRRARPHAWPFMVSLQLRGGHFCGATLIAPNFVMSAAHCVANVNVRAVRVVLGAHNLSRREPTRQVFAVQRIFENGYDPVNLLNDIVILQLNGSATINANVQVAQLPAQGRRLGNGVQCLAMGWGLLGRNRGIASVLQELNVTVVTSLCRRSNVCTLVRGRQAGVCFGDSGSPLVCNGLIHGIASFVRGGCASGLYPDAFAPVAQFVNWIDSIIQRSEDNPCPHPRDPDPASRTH

[12] = Inhibition of chymotrypsin at 25 uM assessed as Kinact/Ki ratio incubated for 15 mins by spectrofluorometry
[13] = organism: Homo sapiens; experiment: Selectivity ratio of Kinact/Ki ratio for human leukocyte elastase to Kinact/Ki ratio for chymotrypsin
[14] = molecular target: T1, Neutrophil elastase (Homo sapiens); experiment: Irreversible inhibition of human leukocyte elastase assessed as recovery of enzyme activity using MeOSuc-AAPV-AFC substrate at 200 uM treated for 15 mins followed by dialysis measured up to 50 days by fluorescence assay; parameters: scale not given: the % may be the effect or the level left

Structure (SMILES) | Ratio [1] | remaining at 144 h [2] [%] | Ratio [3] [M⁻¹ s⁻¹] | degraded at 48 h [4] [%] | Ratio [5] | half-life [6] [h] | half-life [7] [h] | solubility [8] [mM] | solubility [9] [mM] | Ratio [10] [M⁻¹ s⁻¹] | Ratio [11] [M⁻¹ s⁻¹] | Ratio [12] [M⁻¹ s⁻¹] | Ratio [13] | Activity [14] [%]
CSc1ccc(OP(=O)(Oc2ccc(SC)cc2)C(NC(=O)[C@@H]2CCCN2C(=O)[C@@H](NC(=O)COc2ccc(OCC(=O)O)cc2)C(C)C)C(C)C)cc1 (mixture of isomers) | 50.8 | > 50 | 19100 | 16 | 245 | 150 | 8 | 6.23 | 6.23 | < 50 | 970000 | 4000 |  | 
CSc1ccc(OP(=O)(Oc2ccc(SC)cc2)C(NC(=O)[C@@H]2CCCN2C(=O)[C@@H](NC(=O)OC(C)(C)C)C(C)C)C(C)C)cc1 (mixture of isomers) | 15 |  | 14000 |  |  | 28 | 6.2 | 0.36 | 0.36 | < 50 | 217000 | 900 |  | 
COC(=O)c1cccc(OP(=O)(Oc2cccc(C(=O)OC)c2)C(CC(C)C)NC(=O)[C@@H]2CCCN2C(=O)[C@@H](NC(=O)OC(C)(C)C)C(C)C)c1 (stereo partly drawn) |  |  | 76900 |  |  |  |  |  |  | 2800 | 122000 | 166000 | > 1.3 | 
CSc1ccc(OP(=O)(Oc2ccc(SC)cc2)C(NC(=O)[C@@H]2CCCN2C(=O)[C@@H](NC(=O)Cn2cc(C)c(=O)n(CC(=O)O)c2=O)C(C)C)C(C)C)cc1 (mixture of isomers) | 8.2 |  | 118000 |  | 42 | 100 | 3.95 | 6.11 | 6.11 | 140 | 965000 | 22900 |  | 
CSc1ccc(OP(=O)(Oc2ccc(SC)cc2)[C@@H](NC(=O)[C@@H]2CCCN2C(=O)[C@@H](NC(=O)COc2ccc(OCC(=O)O)cc2)C(C)C)C(C)C)cc1 | 60 |  | 39200 |  | 365 |  |  |  |  | < 50 | 2.35e+06 | 6450 |  | 15
